According to ChEMBL document CHEMBL1122782, “Bulky amine analogues of ketoprofen: potent antiinflammatory agents” (J Med Chem, 1984):

How the values were obtained:
Rattus norvegicus [1] = assay: The mean increase in paw volume was compared between drug treated groups and placebo to calculate the percent inhibition in rats at 0.02 mmol/kg by carrageenan Edema Assay; 0-19; format: functional
Rattus norvegicus [2] = assay: The mean increase in paw volume was compared between drug treated groups and placebo to calculate the percent inhibition in rats at 0.02 mmol/kg by carrageenan Edema Assay; 40-49; format: functional
Rattus norvegicus [3] = assay: The percent inhibition was calculated from the average differences in hind paw volume between the adjuvant injected controls and the adjuvant-injected medicated rats at 0.08 mmol/kg; 90-99; format: functional
Rattus norvegicus [4] = assay: The mean increase in paw volume was compared between drug treated groups and placebo to calculate the percent inhibition in rats at 0.02 mmol/kg by carrageenan Edema Assay; 20-29; format: functional
Rattus norvegicus [5] = assay: The percent inhibition was calculated from the average differences in hind paw volume between the adjuvant injected controls and the adjuvant-injected medicated rats at 0.08 mmol/kg; 60-69; format: functional; settings: Rattus norvegicus
Rattus norvegicus [6] = assay: The mean increase in paw volume was compared between drug treated groups and placebo to calculate the percent inhibition in rats at 0.02 mmol/kg by carrageenan Edema Assay 0-19; format: functional
Rattus norvegicus [7] = assay: The mean increase in paw volume was compared between drug treated groups and placebo to calculate the percent inhibition in rats at 0.08 mmol/kg by carrageenan Edema Assay; 30-39; format: functional
Rattus norvegicus [8] = assay: The mean increase in paw volume was compared between drug treated groups and placebo to calculate the percent inhibition in rats at 0.08 mmol/kg by carrageenan Edema Assay; 40-49; format: functional
Rattus norvegicus [9] = assay: The mean increase in paw volume was compared between drug treated groups and placebo to calculate the percent inhibition in rats at 0.02 mmol/kg by carrageenan Edema Assay; 30-39; format: functional; settings: Rattus norvegicus
Rattus norvegicus [10] = assay: Ulcerogenicity was measured in intestine during the 3 week adjuvant arthritis test, no of animals with ulcers out of 24 animals tested at 0.009 mM/kg (2.29 mg) was reported; format: functional
Outline: (§1)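 Male Sprague-Dawley rats (200–230 g) got 0.1 mL of a 0.6% M. butyricum adjuvant suspension in heavy mineral oil into the plantar tissue of one hind paw. Oral gavage dosing started the same day and continued daily for 21 days, in 1% gum tragacanth or corn oil-water emulsion. At the end, rats were killed and the small intestine and stomach were examined for ulcers, reported as animals with ulcers over animals tested.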

Rattus norvegicus [11] = assay: The mean increase in paw volume was compared between drug treated groups and placebo to calculate the percent inhibition in rats at 0.02 mmol/kg by carrageenan Edema Assay; 60-69; format: functional
Rattus norvegicus [12] = assay: Antiinflammatory efficacy is measured by the percent inhibition of paw volume during the 3 week adjuvant arthritis test at 0.002 mM/kg (0.51 mg); format: functional
Outline: (§2)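 Male Sprague-Dawley rats (200–230 g) were used in groups of eight. Each received 0.1 mL of 0.6% M. butyricum in heavy mineral oil into the plantar tissue of one hind paw. Daily oral gavage in 1% gum tragacanth or corn oil-water emulsion began on the injection day and ran 21 days. Total hind paw volume was measured by mercury displacement, and inhibition was taken versus vehicle-treated adjuvant controls.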

Rattus norvegicus [13] = assay: Ulcerogenicity was measured in intestine during the 3 week adjuvant arthritis test, no of animals with ulcers out of animals tested at 0.06 mM/kg (15.2 mg) was reported; toxic; format: functional, organism-based; outline: as §1
Rattus norvegicus [14] = assay: Potency relative to phenylbutazone at 0.006 mM/kg; format: functional
Outline: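 21-day adjuvant arthritis in male Sprague-Dawley rats (0.6% M. butyricum in mineral oil, intraplantar), with daily oral gavage from the day of adjuvant injection. Total hind-paw volume was measured by mercury displacement and percent inhibition calculated against adjuvant controls. The ED50 for 50% inhibition of paw volume was expressed relative to phenylbutazone, with 95% confidence limits.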

Rattus norvegicus [15] = assay: Antiinflammatory efficacy is measured by the weight gain in rats during the 3 week adjuvant arthritis test at 0.006 mM/kg (0.152 mg); format: functional
Outline: (§3)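 Rats were adjuvant-injected (M. butyricum in mineral oil, one hind paw) or given a mineral-oil placebo. They were dosed by gavage daily for 21 days from the injection day, with vehicle only for both control groups, then weighed at the end. Weight gain % = (treated − adjuvant control)/(negative control − adjuvant control) × 100.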

Rattus norvegicus [16] = assay: Ulcerogenicity was measured in intestine during the 3 week adjuvant arthritis test, no of animals with ulcers out of 4 animals tested at 0.002 mM/kg (0.51 mg) was reported; format: functional; outline: as §1
Rattus norvegicus [17] = assay: Antiinflammatory efficacy is measured by the percent inhibition of paw volume during the 3 week adjuvant arthritis test at 0.009 mM/kg (2.29 mg); format: functional; outline: as §2
Rattus norvegicus [18] = assay: Antiinflammatory efficacy is measured by the weight gain in rats during the 3 week adjuvant arthritis test at 0.009 mM/kg (2.29 mg); format: functional; outline: as §3
Rattus norvegicus [19] = assay: Ulcerogenicity was measured in stomach during the 3 week adjuvant arthritis test, no of animals with ulcers out of 24 animals tested at 0.009 mM/kg (2.29 mg) was reported; format: functional; outline: as §1
Rattus norvegicus [20] = assay: Antiinflammatory efficacy is measured by the percent inhibition of paw volume during the 3 week adjuvant arthritis test at 0.006 mM/kg ([…]); format: functional; outline: as §2
Rattus norvegicus [21] = assay: Ulcerogenicity was measured in intestine during the 3 week adjuvant arthritis test, no of animals with ulcers out of 31 animals tested at 0.03 mM/kg (7.62 mg) was reported; format: functional; outline: as §1
Rattus norvegicus [22] = assay: Antiinflammatory efficacy is measured by the weight gain in rats during the 3 week adjuvant arthritis test at 0.002 mM/kg (0.51 mg); format: functional; outline: as §3
Rattus norvegicus [23] = assay: Ulcerogenicity was measured in stomach during the 3 week adjuvant arthritis test, no of animals with ulcers out of 31 animals tested at 0.03 mM/kg (7.62 mg) was reported; format: functional; outline: as §1
Rattus norvegicus [24] = assay: The percent inhibition was calculated from the average differences in hind paw volume between the adjuvant injected controls and the adjuvant-injected medicated rats at 0.08 mmol/kg; 0.009-82; format: functional; settings: read-out: Inhibition
Rattus norvegicus [25] = assay: Ulcerogenicity was measured in stomach during the 3 week adjuvant arthritis test, no of animals with ulcers out of 4 animals tested at 0.002 mM/kg (0.51 mg) was reported; format: functional; outline: as §1
Rattus norvegicus [26] = organism: Rattus norvegicus; assay: Compound was evaluated for highest non-ulcerogenic dose (less than 50% ulcer incidence); format: functional; settings: read-out: ED50
Outline: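 Taken from the 21-day adjuvant arthritis test in male Sprague-Dawley rats dosed orally each day from the day of adjuvant injection. Small intestines and stomachs were examined for ulceration at the end. The value is the highest dose giving less than 50% ulcer incidence.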

Rattus norvegicus [27] = assay: Antiinflammatory efficacy is measured by the weight gain in rats during the 3 week adjuvant arthritis test at 0.005 mM/kg (2.11 mg); format: functional; outline: as §3
Rattus norvegicus [28] = assay: Ulcerogenicity was measured in stomach during the 3 week adjuvant arthritis test, no of animals with ulcers out of 4 animals tested at 0.02 mM/kg (8.43 mg) was reported; format: functional
Outline: (§4)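 Male Sprague-Dawley rats (200–230 g) were injected in the plantar tissue of one hind paw with 0.1 mL of 0.6% M. butyricum suspension in heavy mineral oil. Daily oral gavage began on the day of adjuvant injection and ran for the 21 days, with drug suspended in 1% gum tragacanth or a corn oil-water emulsion. At the end the rats were sacrificed and the small intestine and stomach were examined for ulcers. Results are given as animals with ulcers/animals tested.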

Rattus norvegicus [29] = assay: Antiinflammatory efficacy is measured by the weight gain in rats during the 3 week adjuvant arthritis test at 0.08 mM/kg (33.7 mg); format: functional; outline: as §3
Rattus norvegicus [30] = assay: Antiinflammatory efficacy is measured by the weight gain in rats during the 3 week adjuvant arthritis test at 0.02 mM/kg (8.43 mg); format: functional; outline: as §3
Rattus norvegicus [31] = assay: Ulcerogenicity was measured in intestine during the 3 week adjuvant arthritis test, no of animals with ulcers out of 8 animals tested at 0.08 mM/kg (33.7 mg) was reported; format: functional
Outline: (§5)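 In the 21-day adjuvant arthritis model, male Sprague-Dawley rats (200–230 g) received an M. butyricum mineral-oil suspension into one hind paw. They were dosed daily by gavage from the day of injection. At the end of the study the rats were killed, and the small intestines were examined for ulcers. Results are given as the number of ulcerated animals over the number tested.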

Rattus norvegicus [32] = assay: The percent inhibition was calculated from the average differences in hind paw volume between the adjuvant injected controls and the adjuvant-injected medicated rats at 0.08 mmol/kg; 80-89; format: functional
Rattus norvegicus [33] = assay: Antiinflammatory efficacy is measured by the percent inhibition of paw volume during the 3 week adjuvant arthritis test at 0.08 mM/kg (33.7 mg); format: functional; outline: as §2
Rattus norvegicus [34] = assay: Antiinflammatory efficacy is measured by the percent inhibition of paw volume during the 3 week adjuvant arthritis test at 0.005 mM/kg (2.11 mg); format: functional; outline: as §2
Rattus norvegicus [35] = assay: Ulcerogenicity was measured in intestine during the 3 week adjuvant arthritis test, no of animals with ulcers out of 4 animals tested at 0.02 mM/kg (8.43 mg) was reported; format: functional; outline: as §5
Rattus norvegicus [36] = assay: Ulcerogenicity was measured in intestine during the 3 week adjuvant arthritis test, no of animals with ulcers out of animals tested at 0.16 mM/kg (67.4 mg) was reported; toxic; format: functional, organism-based; outline: as §4
Rattus norvegicus [37] = assay: Antiinflammatory efficacy is measured by the percent inhibition of paw volume during the 3 week adjuvant arthritis test at 0.02 mM/kg (8.43 mg); format: functional; outline: as §2
Rattus norvegicus [38] = assay: Ulcerogenicity was measured in stomach during the 3 week adjuvant arthritis test, no of animals with ulcers out of 8 animals tested at 0.08 mM/kg (33.7 mg) was reported; format: functional; outline: as §4

CC(CN1CCCCC1CC1CCCCC1)c1cccc(C(C)c2ccccc2)c1 (stereo not given)
inhibition in vivo at 20 µmol/kg (Rattus norvegicus [1]): 0%

CC(CN1CCCCC1CC1CCCCC1)c1cccc(/C(=N\O)c2ccccc2)c1 (stereo not given)
inhibition in vivo at 20 µmol/kg (Rattus norvegicus [2]): 40%
inhibition in vivo at 80 µmol/kg (Rattus norvegicus [3]): 90%

COc1ccc(C(=O)c2cccc(C(C)CN3CCCCC3CC3CCCCC3)c2)cc1 (stereo not given)
inhibition in vivo at 20 µmol/kg (Rattus norvegicus [4]): 20%
inhibition in vivo at 80 µmol/kg (Rattus norvegicus [5]): 60%

O=C(c1ccccc1)c1cccc(CCN2CCOCC2)c1
inhibition in vivo at 20 µmol/kg (Rattus norvegicus [6]): 0%

CC(CN1CCCCC1CCCC1CCCCC1)c1cccc(C(=O)c2ccccc2)c1 (stereo not given)
inhibition in vivo at 80 µmol/kg (Rattus norvegicus [7]): 30%

CC(CN1CCC(CN2CCCCC2)CC1)c1cccc(C(=O)c2ccccc2)c1 (stereo not given)
inhibition in vivo at 80 µmol/kg (Rattus norvegicus [8]): 40%
inhibition in vivo at 80 µmol/kg (Rattus norvegicus [3]): 90%

CC(CN1CCCCC1C1CCCCC1)c1cccc(C(=O)c2ccccc2)c1 (stereo not given)
inhibition in vivo at 80 µmol/kg (Rattus norvegicus [7]): 30%
inhibition in vivo at 80 µmol/kg (Rattus norvegicus [3]): 90%

CC(CN1CCCCC1CC1CCCCC1)c1cccc(C(O)c2cccc(Cl)c2)c1 (stereo not given)
inhibition in vivo at 20 µmol/kg (Rattus norvegicus [1]): 0%

CC(CN1CCCCC1CCCC1CCCCC1)c1cccc(C(O)c2ccccc2)c1 (stereo not given)
inhibition in vivo at 20 µmol/kg (Rattus norvegicus [9]): 30%

CC(CN1CCCCC1CC1CCCCC1)c1cccc(C(=O)c2ccc(Cl)c(Cl)c2)c1 (stereo not given)
inhibition in vivo at 20 µmol/kg (Rattus norvegicus [1]): 0%

NC(c1ccccc1)c1cccc(CCN2CCOCC2)c1 (stereo not given)
inhibition in vivo at 20 µmol/kg (Rattus norvegicus [1]): 0%

O/N=C(/c1ccccc1)c1cccc(CCN2CCOCC2)c1
inhibition in vivo at 20 µmol/kg (Rattus norvegicus [1]): 0%

CC(CN1CCCCC1CC1CCCCC1)c1cccc(Cc2ccccc2)c1 (stereo not given)
inhibition in vivo at 20 µmol/kg (Rattus norvegicus [4]): 20%
inhibition in vivo at 80 µmol/kg (Rattus norvegicus [3]): 90%

CC(C(=O)O)c1cccc(C(=O)c2ccccc2)c1 (stereo not given) [KETOPROFEN]
Ulcerogenic index (Rattus norvegicus [10]): 4
inhibition in vivo at 20 µmol/kg (Rattus norvegicus [11]): 60%
Inhibition (Rattus norvegicus [12]): 68%
Ulcerogenic index (Rattus norvegicus [13]): Toxic
Relative potency (Rattus norvegicus [14]): 32.4%
Weight gain (Rattus norvegicus [15]): 21%
Ulcerogenic index (Rattus norvegicus [16]): 0
Inhibition (Rattus norvegicus [17]): 82%
Weight gain (Rattus norvegicus [18]): 79%
Ulcerogenic index (Rattus norvegicus [19]): 6
Inhibition (Rattus norvegicus [20]): 31%
Ulcerogenic index (Rattus norvegicus [21]): 22
Weight gain (Rattus norvegicus [22]): 35%
Ulcerogenic index (Rattus norvegicus [23]): 3
inhibition in vivo at 80 µmol/kg (Rattus norvegicus [24]): 82%
Ulcerogenic index (Rattus norvegicus [25]): 0
highest non-ulcerogenic dose (Rattus norvegicus [26]): 1 µmol/kg

Cc1cccc(C(=O)c2cccc(C(C)CN3CCCCC3CC3CCCCC3)c2)c1 (stereo not given)
inhibition in vivo at 20 µmol/kg (Rattus norvegicus [1]): 0%

CC(CN1CCCCC1CC1CCCCC1)c1cccc(C(=O)c2ccc(F)cc2)c1 (stereo not given)
Weight gain (Rattus norvegicus [27]): 50%
Ulcerogenic index (Rattus norvegicus [28]): 0
Weight gain (Rattus norvegicus [29]): 81%
Weight gain (Rattus norvegicus [30]): 31%
Ulcerogenic index (Rattus norvegicus [31]): 3
inhibition in vivo at 80 µmol/kg (Rattus norvegicus [32]): 80%
Inhibition (Rattus norvegicus [33]): 85%
Inhibition (Rattus norvegicus [34]): 61%
Ulcerogenic index (Rattus norvegicus [35]): 1
Ulcerogenic index (Rattus norvegicus [36]): Toxic
Inhibition (Rattus norvegicus [37]): 55%
highest non-ulcerogenic dose (Rattus norvegicus [26]): 3 µmol/kg
Ulcerogenic index (Rattus norvegicus [38]): 1
inhibition in vivo at 20 µmol/kg (Rattus norvegicus [9]): 30%
